In ChEMBL document CHEMBL1921722, “In vitro and in vivo evaluation of select kahalalide F analogs with antitumor and antifungal activities” (Bioorg Med Chem, 2011):
Activity calls are given as the source filed them.

How the values were obtained:
[1] = test system: SK-MEL-5; test: Cytotoxicity against human SK-MEL-5 cells assessed as cell growth at 8 nM by sulforhodamine B assay relative to control; type: functional; details: read-out: Activity
[2] = test system: Escherichia coli; test: Antimicrobial activity against Escherichia coli ATCC 35218 by CLSI method; type: functional, organism-based
[3] = test system: HOP-62; test: Cytotoxicity against human HOP62 cells assessed as cell growth at 8 nM by sulforhodamine B assay relative to control; type: functional; details: read-out: Activity
[4] = test system: MOLT-4; test: Cytotoxicity against human MOLT4 cells assessed as cell growth at 8 nM by sulforhodamine B assay relative to control; type: functional; details: read-out: Activity
[5] = test system: A498; test: Cytotoxicity against human A498 cells assessed as cell growth at 8 nM by sulforhodamine B assay relative to control; type: functional; details: read-out: Activity
Summary of the method: (§1)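 Run at NCI in the DTP 60-cell-line human tumor panel by standard procedure. Compounds were first screened at a single concentration, then tested at five tenfold-spaced concentrations. GI50 is the concentration reducing treated-cell growth to half that of untreated controls; TGI is the concentration completely halting growth.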

[6] = test system: TK-10; test: Cytotoxicity against human TK10 cells assessed as cell growth at 8 nM by sulforhodamine B assay relative to control; type: functional; details: read-out: Activity
[7] = test system: NCI/ADR-RES; test: Cytotoxicity against human NCI/ADR-RES cells assessed as cell growth at 8 nM by sulforhodamine B assay relative to control; type: functional; details: read-out: Activity
[8] = test system: HL-60(TB); test: Cytotoxicity against human HL-60(TB) cells assessed as cell growth at 80 nM by sulforhodamine B assay relative to control; type: functional; details: read-out: Activity
[9] = test system: SW-620; test: Cytotoxicity against human SW620 cells assessed as cell growth at 80 nM by sulforhodamine B assay relative to control; type: functional; details: read-out: Activity
[10] = test system: SNB-19; test: Cytotoxicity against human SNB19 cells assessed as cell growth at 80 nM by sulforhodamine B assay relative to control; type: functional; details: read-out: Activity
[11] = test system: OVCAR-8; test: Cytotoxicity against human OVCAR8 cells assessed as cell growth at 80 nM by sulforhodamine B assay relative to control; type: functional; details: read-out: Activity
[12] = test system: A498; test: Cytotoxicity against human A498 cells assessed as cell growth at 80 nM by sulforhodamine B assay relative to control; type: functional; details: read-out: Activity; summary of the method: as §1
[13] = test system: SN12C; test: Cytotoxicity against human SN12C cells assessed as cell growth at 80 nM by sulforhodamine B assay relative to control; type: functional; details: read-out: Activity
[14] = test system: NCI-H322M; test: Cytotoxicity against human NCI-H322M cells assessed as cell growth at 800 nM by sulforhodamine B assay relative to control; type: functional; details: read-out: Activity
[15] = test system: NCI-H460; test: Cytotoxicity against human NCI-H460 cells assessed as cell growth at 800 nM by sulforhodamine B assay relative to control; type: functional; details: read-out: Activity
[16] = test system: COLO 205; test: Cytotoxicity against human COLO205 cells assessed as cell growth at 800 nM by sulforhodamine B assay relative to control; type: functional; details: read-out: Activity; summary of the method: as §1
[17] = test system: HCC 2998; test: Cytotoxicity against human HCC2998 cells assessed as cell growth at 800 nM by sulforhodamine B assay relative to control; type: functional; details: read-out: Activity
[18] = test system: U-251; test: Cytotoxicity against human U251 cells assessed as cell growth at 800 nM by sulforhodamine B assay relative to control; type: functional; details: read-out: Activity
[19] = test system: OVCAR-3; test: Cytotoxicity against human OVCAR3 cells assessed as cell growth at 800 nM by sulforhodamine B assay relative to control; type: functional; details: read-out: Activity
[20] = test system: OVCAR-4; test: Cytotoxicity against human OVCAR4 cells assessed as cell growth at 800 nM by sulforhodamine B assay relative to control; type: functional; details: read-out: Activity
[21] = test system: A549; test: Cytotoxicity against human A549 cells assessed as cell growth at 8 uM by sulforhodamine B assay relative to control; type: functional; details: read-out: Activity; summary of the method: as §1
[22] = test system: SF-268; test: Cytotoxicity against human SF268 cells assessed as cell growth at 8 uM by sulforhodamine B assay relative to control; type: functional; details: read-out: Activity
[23] = test system: IGROV-1; test: Cytotoxicity against human IGROV1 cells assessed as cell growth at 8 uM by sulforhodamine B assay relative to control; type: functional; details: read-out: Activity
[24] = test system: EKVX; test: Cytotoxicity against human EKVX cells assessed as cell growth at 80 uM by sulforhodamine B assay relative to control; type: functional; details: read-out: Activity
[25] = test system: COLO 205; test: Cytotoxicity against human COLO205 cells assessed as cell growth at 80 uM by sulforhodamine B assay relative to control; type: functional; details: read-out: Activity; summary of the method: as §1
[26] = test system: HCT-15; test: Cytotoxicity against human HCT15 cells assessed as cell growth at 80 uM by sulforhodamine B assay relative to control; type: functional; details: read-out: Activity
[27] = test system: SF-539; test: Cytotoxicity against human SF539 cells assessed as cell growth at 80 uM by sulforhodamine B assay relative to control; type: functional; details: read-out: Activity
[28] = test system: SK-MEL-2; test: Cytotoxicity against human SK-MEL-2 cells assessed as cell growth at 80 uM by sulforhodamine B assay relative to control; type: functional; details: read-out: Activity
[29] = test system: MDA-MB-231; test: Cytotoxicity against human MDA-MB-231 cells assessed as cell growth at 80 uM by sulforhodamine B assay relative to control; type: functional; details: read-out: Activity
[30] = test system: Hs-578T; test: Cytotoxicity against human Hs578T cells assessed as cell growth at 80 uM by sulforhodamine B assay relative to control; type: functional; details: read-out: Activity
[31] = test system: OVCAR-3; test: Antitumor activity against human OVCAR3 cells xenografted in mouse assessed as tumor cell killing at 4.7 mg/kg, ip qd for 4 days by MTT assay; type: functional, organism-based; parameters: dose 4.7 mg/kg
Summary of the method: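 Hollow-fiber assay in mice. Tumor lines were grown in RPMI-1640 with 10% FBS and 2 mM glutamine. Cells at 2 × 10^6 cells/ml were loaded into 1 mm PVDF fibers (500,000 Da cutoff), heat-sealed at 2 cm and held 24–48 h at 37 °C, 5% CO2 before implantation. Compound was given IP. Fibers were collected the day after the fourth treatment for MTT (OD 540 nm, group means). A ≥50% cut in percent net growth versus vehicle counted as positive.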

[32] = test system: Fusarium sp.; test: Antimicrobial activity against Fusarium sp. by CLSI method; type: functional, organism-based
[33] = test system: HOP-92; test: Cytotoxicity against human HOP92 cells by sulforhodamine B assay; type: functional; details: for TGI: read-out: pTGI (converted)
Summary of the method: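 Run by the NCI Developmental Therapeutics Program on its 60-line human tumour cell panel using the standard procedure. Compounds went through a single-concentration prescreen first, and those active by NCI criteria went on to a five-concentration growth-inhibition test. GI50 is the concentration that cuts growth of treated cells to half that of untreated control cells.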

[34] = test system: NCI-H322M; test: Cytotoxicity against human NCI-H322M cells by sulforhodamine B assay; type: functional
Summary of the method: (§2)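 NCI Developmental Therapeutics Program 60-cell-line human tumor panel screen, run at NCI. A single-concentration pre-screen was followed by a five-concentration dose-response in 10-fold steps. GI50 is the concentration that reduces growth of treated cells to half that of untreated control cells. TGI is the concentration that completely halts growth.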

[35] = test system: COLO 205; test: Cytotoxicity against human COLO205 cells by sulforhodamine B assay; type: functional; summary of the method: as §1
[36] = test system: SF-539; test: Cytotoxicity against human SF539 cells by sulforhodamine B assay; type: functional; details: for TGI: read-out: pTGI (converted); summary of the method: as §2
[37] = test system: U-251; test: Cytotoxicity against human U251 cells by sulforhodamine B assay; type: functional; details: for TGI: read-out: pTGI (converted); summary of the method: as §2

Compound: C/C=C1\NC(=O)[C@H](Cc2ccccc2)NC(=O)[C@@H](C(C)C)NC(=O)[C@@H]([C@@H](C)CC)NC(=O)[C@H](NC(=O)[C@H](NC(=O)[C@H](CCCNCc2ccc(N3CCOCC3)cc2)NC(=O)[C@H]2CCCN2C(=O)[C@H](NC(=O)[C@@H](NC(=O)[C@@H](NC(=O)[C@H](NC(=O)CCCC(C)C)C(C)C)[C@@H](C)O)C(C)C)C(C)C)[C@@H](C)CC)[C@@H](C)OC(=O)[C@H](C(C)C)NC1=O
- growth at 0.008 µM [1]: 105%
- Activity [2]: inactive
- growth at 0.008 µM [3]: 104%
- growth at 0.008 µM [4]: 103%
- growth at 0.008 µM [5]: 96%
- growth at 0.008 µM [6]: 118%
- growth at 0.008 µM [7]: 104%
- growth at 0.08 µM [8]: 96%
- growth at 0.08 µM [9]: 99%
- growth at 0.08 µM [10]: 102%
- growth at 0.08 µM [11]: 98%
- growth at 0.08 µM [12]: 110%
- growth at 0.08 µM [13]: 91%
- growth at 0.8 µM [14]: -76%
- growth at 0.8 µM [15]: 104%
- growth at 0.8 µM [16]: -52%
- growth at 0.8 µM [17]: 6%
- growth at 0.8 µM [18]: 72%
- growth at 0.8 µM [19]: 46%
- growth at 0.8 µM [20]: 79%
- growth at 8 µM [21]: -65%
- growth at 8 µM [22]: -52%
- growth at 8 µM [23]: -75%
- growth at 80 µM [24]: -46%
- growth at 80 µM [25]: 13%
- growth at 80 µM [26]: -45%
- growth at 80 µM [27]: -63%
- growth at 80 µM [28]: -32%
- growth at 80 µM [29]: -43%
- growth at 80 µM [30]: -40%
- Activity [31]: inactive
- Activity [32]: Active
- GI50 [33]: 1700 nM
- LC50 [33]: 47900 nM
- TGI [33]: 7080 nM
- GI50 ([34]; read-out: GI50): 133 nM
- TGI ([34]; read-out: TGI): 264 nM
- GI50 ([34]; read-out: pGI50 (converted)): 132 nM
- TGI ([34]; read-out: pTGI (converted)): 263 nM
- GI50 ([35]; read-out: GI50): 152 nM
- GI50 ([35]; read-out: pGI50 (converted)): 151 nM
- GI50 [36]: 1290 nM
- LC50 [36]: 4570 nM
- TGI [36]: 2450 nM
- GI50 [37]: 1000 nM
- LC50 [37]: 3890 nM
- TGI [37]: 2000 nM

Compound: C/C=C1\NC(=O)[C@H](Cc2ccccc2)NC(=O)[C@@H](C(C)C)NC(=O)[C@@H]([C@@H](C)CC)NC(=O)[C@H](NC(=O)[C@H](NC(=O)[C@H](CCCNCc2ccc(F)c(C)c2)NC(=O)[C@H]2CCCN2C(=O)[C@H](NC(=O)[C@@H](NC(=O)[C@@H](NC(=O)[C@H](NC(=O)CCCC(C)C)C(C)C)[C@@H](C)O)C(C)C)C(C)C)[C@@H](C)CC)[C@@H](C)OC(=O)[C@H](C(C)C)NC1=O
- growth at 0.008 µM [1]: 99%
- Activity [2]: inactive
- growth at 0.008 µM [3]: 101%
- growth at 0.008 µM [4]: 103%
- growth at 0.008 µM [5]: 102%
- growth at 0.008 µM [6]: 112%
- growth at 0.008 µM [7]: 105%
- growth at 0.08 µM [8]: 97%
- growth at 0.08 µM [9]: 97%
- growth at 0.08 µM [10]: 96%
- growth at 0.08 µM [11]: 103%
- growth at 0.08 µM [12]: 108%
- growth at 0.08 µM [13]: 94%
- growth at 0.8 µM [14]: -90%
- growth at 0.8 µM [15]: 104%
- growth at 0.8 µM [16]: -66%
- growth at 0.8 µM [17]: -47%
- growth at 0.8 µM [18]: 27%
- growth at 0.8 µM [19]: 39%
- growth at 0.8 µM [20]: 7%
- growth at 8 µM [21]: -64%
- growth at 8 µM [22]: -63%
- growth at 8 µM [23]: -75%
- growth at 80 µM [24]: -59%
- growth at 80 µM [25]: 33%
- growth at 80 µM [26]: -78%
- growth at 80 µM [27]: -62%
- growth at 80 µM [28]: -21%
- growth at 80 µM [29]: -89%
- growth at 80 µM [30]: -30%
- Activity [31]: inactive
- Activity [32]: Active
- GI50 [33]: 1410 nM
- LC50 [33]: 6170 nM
- TGI [33]: 2950 nM
- LC50 [34]: 457 nM
- GI50 ([34]; read-out: GI50): 131 nM
- TGI ([34]; read-out: TGI): 244 nM
- GI50 ([34]; read-out: pGI50 (converted)): 132 nM
- TGI ([34]; read-out: pTGI (converted)): 245 nM
- GI50 ([35]; read-out: GI50): 135 nM
- GI50 ([35]; read-out: pGI50 (converted)): 135 nM
- GI50 [36]: 1290 nM
- LC50 [36]: 4370 nM
- TGI [36]: 2400 nM
- GI50 [37]: 363 nM
- LC50 [37]: 3160 nM
- TGI [37]: 1260 nM
